The source of these data is ChEMBL document CHEMBL4350958, “Rational Design of Short Peptide Variants by Using Kunitzin-RE, an Amphibian-Derived Bioactivity Peptide, for Acquired Potent Broad-Spectrum Antimicrobial and Improved Therapeutic Potential of Commensalism Coinfection of Pathogens” (J Med Chem, 2019).

SMILES strings stand for the structures. Values after ≈ are worked out from the molar mass of the structure shown. Active and inactive are the calls of the source. Where a SMILES comes first, the peptide text is derived from it.

The subject of data set [1] is Escherichia coli. The data set is described as follows: Antibacterial activity against Escherichia coli K88 measured after 24 hrs. Format: functional. The conditions noted are these: K88, 24 h. The gist of the method: (§1)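 Broth microdilution adapted from NCCLS. Mid-log bacteria were diluted in MHB to a final (0.5–1) × 10^5 CFU mL−1. Peptides were serially diluted in 0.2% BSA and mixed with an equal volume of cells. After 24 h at 37 °C, MIC was read at A492 as the lowest concentration inhibiting 95% of growth. At least three independent experiments, each with three technical replicates.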

Data set [2] has as its system Lipopolysaccharide (LPS). In words: Displacement of BODIPY-TR-cadaverine from Escherichia coli O111:B4 LPS after 1 hr by spectrofluorophotometric method. The method, boiled down:
(§2)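 LPS from E. coli O111:B4 (50 μg/mL) preincubated 4 h with BODIPY-TR-cadaverine (5 μg/mL) in 50 mM Tris, pH 7.4. Mixed with equal volume of peptide (1-64 µM) and incubated 1 h at 37 °C, then fluorescence read. %ΔF = (Fobs−F0)/(F100−F0)×100, with 10 μg mL-1 polymyxin B defining F100. Three technical replicates per experiment.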

Data set [3] has as its system Staphylococcus aureus. The data set is described as follows: Antibacterial activity against Staphylococcus aureus ATCC 29213 measured after 18 to 24 hrs in presence of NaCl. It is filed as functional.
A further data set concerns Candida tropicalis. In words: Antifungal activity against Candida tropicalis cgmcc2.1975 measured after 48 hrs by broth microdilution method. It is filed as functional. The conditions noted are these: cgmcc2.1975, 48 h. The gist of the method: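 Modified CLSI M27-A2 microdilution. Yeast colonies were diluted in MOPS-buffered RPMI 1640 to a final (0.5–1) × 10^3 CFU mL−1 and mixed with an equal volume of peptide serially diluted in 0.2% BSA. After 48 h at 28 °C, MIC was read at A492 as the lowest concentration inhibiting 95% of growth. At least three independent experiments, each with three technical replicates.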
(In general: In broth dilution the organism is exposed to a series of concentrations in liquid medium.)

The subject of data set [4] is Staphylococcus aureus. The data set is described as follows: Antibacterial activity against Staphylococcus aureus ATCC 29213 measured after 18 to 24 hrs in presence of FeCl3. Format: functional.
The nature of data set [5]: Conformational stability in sodium dodecyl sulfate at 35 uM by CD spectra analysis. It is filed as physicochemical. The method, boiled down: (§3)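 CD spectra from 190 to 250 nm of peptide at 35 μM in 10 mM PBS, 30 mM SDS micelles or 50% TFE, recorded in a 1.0-mm quartz cell. Ellipticity was converted to mean residue ellipticity. Three independent scans, each averaged over more than 3 runs.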

Data set [6] relates to Escherichia coli. The data set is described as follows: Bactericidal activity against Escherichia coli K99 incubated for 24 hrs followed by replating on agar plate and measured after overnight incubation. It is filed as functional. The conditions noted are these: K99, 24 h, read-out: MBC>99.9. The method, boiled down: (§4)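 Mid-log bacteria diluted in MHB to (0.5–1) × 10^5 CFU/mL and mixed 1:1 with peptide serially diluted in 0.2% BSA. After 24 h at 37 °C, 50 μL of each mixture was plated on agar and incubated overnight. MBC taken as the lowest concentration killing >99.9% of cells. At least three independent experiments, each with three technical replicates.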

Data set [7] has as its system Candida albicans. In words: Antifungal activity against Candida albicans cgmcc2.2086 measured after 48 hrs in presence of NH4Cl by broth microdilution method. It is filed as functional. The conditions noted are these: cgmcc2.2086, 48 h.
Data set [8] has as its system Escherichia coli. In words: Antibacterial activity against Escherichia coli ATCC 25922 measured after 18 to 24 hrs in presence of FeCl3. It is filed as functional.
The test system of data set [9] is Staphylococcus epidermidis. In words: Antibacterial activity against Staphylococcus epidermidis ATCC 12228 measured after 24 hrs. Format: functional. The conditions noted are these: ATCC 12228, 24 h. The gist of the method: as §1
The test system of data set [10] is Lipopolysaccharide (LPS). In words: Displacement of BODIPY-TR-cadaverine from Escherichia coli O111:B4 LPS at 1 to 64 uM after 1 hr by spectrofluorophotometric method relative to control. The gist of the method:
as §2

Data set [11] in a line: Therapeutic index, ratio of MHC10 for hemolytic activity in human RBC to MIC95 against Candida albicans cgmcc2.2086. Format: toxicity. The conditions noted are these: human red blood cells (erythrocytes), read-out: TI. The method, boiled down: (§5)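 Therapeutic index = MHC divided by MIC. MHC is the lowest concentration giving >10% lysis of human RBC (1 h, 37 °C, 1-128 µM, A576). MIC is 95% growth inhibition by broth microdilution: bacteria in MHB 24 h at 37 °C; Candida in MOPS-buffered RPMI 1640 at (0.5–1) × 10^3 CFU mL−1, 48 h at 28 °C.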

The test system of data set [12] is Escherichia coli. The data set is described as follows: Antibacterial activity against Escherichia coli ATCC 25922 measured after 24 hrs. Format: functional. The conditions noted are these: ATCC 25922, 24 h. The gist of the method: as §1
A short description of data set [13]: Therapeutic index, ratio of MHC10 for hemolytic activity in human RBC to MIC95 against methicillin-resistant Staphylococcus aureus ATCC 43300. Format: toxicity. The conditions noted are these: human red blood cells (erythrocytes), read-out: TI. The method, boiled down: as §5
For the next data set, the system named is Salmonella typhimurium. The data set is described as follows: Bactericidal activity against Salmonella typhimurium ATCC 14028 incubated for 24 hrs followed by replating on agar plate and measured after overnight incubation. It is filed as functional, Salmonella enterica subsp. enterica serovar Typhimurium. The conditions noted are these: Salmonella enterica, ATCC 14028, 24 h; read-out: MBC>99.9. The gist of the method: as §4

Data set [14] is described as follows: Conformational stability in 50% trifluoro-ethyl alcohol assessed as alpha-helical structural propensity by measuring absorption spectra at minimum dichroic band at 35 uM by CD spectra analysis. Format: physicochemical. The gist of the method:
as §3

Data set [15] is described as follows: Therapeutic index, ratio of MHC10 for hemolytic activity in human RBC to MIC95 against Escherichia coli ATCC 25922. Format: toxicity. The conditions noted are these: human red blood cells (erythrocytes), pooled result: one value given for 9 cell lines, strains, targets or settings, read-out: TI. The method, boiled down: as §5
The subject of data set [16] is Escherichia coli. In words: Induction of cytoplasmic membrane […] in Escherichia coli ATCC 25922 assessed as increase in ONPG release at 1 to 64 uM measured at 6 mins interval for 120 mins by spectroscopically. It is filed as organism-based. The gist of the method: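 E. coli 25922 grown to mid-log in MHB with 2% lactose, then diluted to OD600 0.05 in 5 mM HEPES pH 7.4 with 20 mM glucose and 1.5 mM ONPG. Mixed with equal volume of peptide (1 to 64 μM) at 37 °C. OD420 read every 6 min for 0–120 min. Triplicate, three biological replicates.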

The subject of a further data set is Candida parapsilosis. In words: Fungicidal activity against Candida parapsilosis cgmcc2.3989 incubated for 48 hrs followed by replating on YM agar plate and measured after 48 hrs. Format: functional. The gist of the method:
(§6)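 Yeast diluted in MOPS-buffered RPMI 1640 to (0.5–1) × 10^3 CFU/mL (CLSI M27-A2, modified) and mixed 1:1 with peptide serially diluted in 0.2% BSA. After 48 h at 28 °C, 50 μL per well was plated on YM agar and incubated 48 h at 28 °C. MFC taken as the lowest concentration killing ≥99.9% of cells. Three or more independent experiments, triplicate wells.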

The next data set deals with Pseudomonas aeruginosa. The data set is described as follows: Antibacterial activity against Pseudomonas aeruginosa ATCC 27853 at sub-MBC measured after 17 serial passages. It is filed as functional, organism-based. The method, boiled down:
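P. aeruginosa ATCC 27853 passaged every 24 h by 100-fold dilution in MHB containing sub-MBC drug, for 30 passages. MBC was tested on the cells from each passage. Control cells were passaged in drug-free MHB. Run independently in triplicate with three biological replicates.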

Data set [17] deals with Candida albicans. In words: Fungicidal activity against Candida albicans cgmcc2.2086 incubated for 48 hrs followed by replating on YM agar plate and measured after 48 hrs. Format: functional. The method, boiled down:
as §6

Broadly, the MBC is the smallest concentration meeting the test's criterion for killing.

Take `CC[C@H](C)[C@H](NC(=O)[C@H](CCCCN)NC(=O)[C@H](C)NC(=O)[C@H](C)N)C(=O)N[C@H](C(=O)N[C@@H](CC(C)C)C(=O)N[C@@H](CC(N)=O)C(=O)N1CCC[C@H]1C(=O)N[C@@H](CCCCN)C(=O)N[C@@H](Cc1ccccc1)C(=O)N[C@@H](CCCNC(=N)N)C(=O)N[C@@H](CS)C(=O)N[C@@H](CCCCN)C(=O)N[C@@H](C)C(=O)N[C@@H](C)C(=O)N[C@@H](Cc1ccccc1)C(=O)N[C@@H](CS)C(N)=O)[C@@H](C)CC` (H-AAKIILNPKFRCKAAFC-NH2): the MIC95 was 32 µM (≈ 60.6 µg/mL) against Escherichia coli [1]; more than 128 µM in the data set on Staphylococcus aureus [3]; more than 128 µM against Candida tropicalis; more than 128 µM in the data set on Staphylococcus aureus [4]; more than 128 µM in the data set with Candida albicans [7]; 32 µM in the data set on Escherichia coli [8]. The MIC95 is more than 128 µM in [9] and 32 µM (≈ 60.6 µg/mL) in the data set with Escherichia coli [12]. Further, the Activity entry in the data set on Lipopolysaccharide (LPS) [2] was “Dose-dependent effect”; in the data set with Lipopolysaccharide (LPS) [10] it was 72%. Besides, the Stability result in [5] and in [14] was “Unstable” in each case. Moreover, the MBC was 64 µM (≈ 121 µg/mL) in the data set with Escherichia coli [6] and 128 µM (≈ 242 µg/mL) with Salmonella typhimurium. Also, the selectivity ratio in data set [11] turned out to be 0.25; in data set [13] it was 0.3; in [15] it was 0.5. The result in the data set on Escherichia coli [16] was Active.
As for `CC[C@H](C)[C@H](NC(=O)CN)C(=O)NCC(=O)N[C@@H](C)C(=O)N[C@H](C(=O)N[C@@H](CC(C)C)C(=O)N[C@@H](CCCCN)C(=O)N[C@H](C(=O)N[C@@H](CC(C)C)C(=O)N[C@H](C(=O)N[C@H](C(=O)NCC(=O)N[C@@H](CC(C)C)C(=O)N1CCC[C@H]1C(=O)N[C@@H](C)C(=O)N[C@@H](CC(C)C)C(=O)N[C@H](C(=O)N[C@@H](CO)C(=O)N[C@@H](Cc1c[nH]c2ccccc12)C(=O)N[C@H](C(=O)N[C@@H](CCCCN)C(=O)N[C@@H](CCCNC(=N)N)C(=O)N[C@@H](CCCCN)C(=O)N[C@@H](CCCNC(=N)N)C(=O)N[C@@H](CCC(N)=O)C(=O)N[C@@H](CCC(N)=O)C(N)=O)[C@@H](C)CC)[C@@H](C)CC)[C@@H](C)O)[C@@H](C)O)C(C)C)C(C)C` [MELITTIN], the MIC95 against Escherichia coli [1] is 1 µM (≈ 2.85 µg/mL); in the data set on Staphylococcus aureus [3], 8 µM; against Candida tropicalis, 4 µM (≈ 11.4 µg/mL); with Staphylococcus aureus [4] it was 4 µM; with Candida albicans [7], 4 µM; with Escherichia coli [8] it was 2 µM. Also, the MIC95 (in [9]; in the data set with Escherichia coli [12]) was 2 µM (≈ 5.69 µg/mL) each time. Moreover, the results for the Activity result with Lipopolysaccharide (LPS) [2] and in the data set on Lipopolysaccharide (LPS) [10] were “Dose-dependent effect” and 96%, respectively. In addition, the “MFC<=99.9” value against Candida parapsilosis worked out at 4 µM (≈ 11.4 µg/mL); against Candida albicans [17] it was 8 µM (≈ 22.8 µg/mL). Moreover, the minimal bactericidal concentration (MBC) in the data set on Escherichia coli [6] and with Salmonella typhimurium was 2 µM (≈ 5.69 µg/mL) throughout. For the same compound, the outcome with Pseudomonas aeruginosa was inactive. Besides, the selectivity ratio was 0.32 in [11], 0.35 in data set [13] and 0.54 in data set [15]. In addition, the outcome in the data set with Escherichia coli [16] was Active.
